“Also recorded” adds a separate entry of the source.

Data set [1] relates to human ClpXP. The data set is described as follows: Inhibition of α-casein degradation by hClpXP. The class given is biochemical. Conditions: 10 µM DBN93, 10 µM casein, 2 µM ClpX and 2 µM ClpP, 5 mM ATP, SDS-PAGE. In short, it runs like this:
(§1)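 Digests in 50 mM Tris pH 8.1, 15 mM Mg(OAc)₂, 5 mM DTT were run at 37 °C ±inhibitor. Aliquots were quenched with SDS loading dye at time points from 0 to 90 min, run on 12.5% SDS-PAGE and stained with Coomassie Blue.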

Data set [2] deals with Lon in isolated rat liver mitochondria. Put plainly: In organello degradation of 35S-labeled StAR in isolated mitochondria. It counts as cell-based. In short, it runs like this: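 ³⁵S-Met StAR precursor was made by in vitro transcription and reticulocyte-lysate translation, then imported for 30 min at 30 °C into rat liver mitochondria (600 µg) in HSB buffer with ATP, GTP, NADH and creatine kinase system. Non-imported protein was removed with trypsin on ice, then trypsin inhibitor. Pellets were chased at 30 °C ±inhibitor, TCA-precipitated, run on 12% SDS-PAGE with autoradiography, and bands quantified. Mean of 3 independent experiments, SEM, Student's t-test.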

The subject of a further data set is human 20S proteasome. Put plainly: Steady state peptidase activity assay. The class given is biochemical. Particulars: 2 µM DBN93, 200 nM human 20S proteasome, 100 µM FRETN 89–98, 500 µM ATP. The procedure, abridged:
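Run in 50 mM HEPES pH 8.0, 5 mM Mg(OAc)₂, 2 mM DTT at 37 °C, with reactions started by adding 20S proteasome. Cleavage was read as fluorescence emission at 420 nm (ex 320 nm). Rate was taken from the slope of the linear phase of the time course.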

The target in data set [3] is T1, human Lon (Homo sapiens, UniProt P36776).
T1 sequence (P36776 68-959): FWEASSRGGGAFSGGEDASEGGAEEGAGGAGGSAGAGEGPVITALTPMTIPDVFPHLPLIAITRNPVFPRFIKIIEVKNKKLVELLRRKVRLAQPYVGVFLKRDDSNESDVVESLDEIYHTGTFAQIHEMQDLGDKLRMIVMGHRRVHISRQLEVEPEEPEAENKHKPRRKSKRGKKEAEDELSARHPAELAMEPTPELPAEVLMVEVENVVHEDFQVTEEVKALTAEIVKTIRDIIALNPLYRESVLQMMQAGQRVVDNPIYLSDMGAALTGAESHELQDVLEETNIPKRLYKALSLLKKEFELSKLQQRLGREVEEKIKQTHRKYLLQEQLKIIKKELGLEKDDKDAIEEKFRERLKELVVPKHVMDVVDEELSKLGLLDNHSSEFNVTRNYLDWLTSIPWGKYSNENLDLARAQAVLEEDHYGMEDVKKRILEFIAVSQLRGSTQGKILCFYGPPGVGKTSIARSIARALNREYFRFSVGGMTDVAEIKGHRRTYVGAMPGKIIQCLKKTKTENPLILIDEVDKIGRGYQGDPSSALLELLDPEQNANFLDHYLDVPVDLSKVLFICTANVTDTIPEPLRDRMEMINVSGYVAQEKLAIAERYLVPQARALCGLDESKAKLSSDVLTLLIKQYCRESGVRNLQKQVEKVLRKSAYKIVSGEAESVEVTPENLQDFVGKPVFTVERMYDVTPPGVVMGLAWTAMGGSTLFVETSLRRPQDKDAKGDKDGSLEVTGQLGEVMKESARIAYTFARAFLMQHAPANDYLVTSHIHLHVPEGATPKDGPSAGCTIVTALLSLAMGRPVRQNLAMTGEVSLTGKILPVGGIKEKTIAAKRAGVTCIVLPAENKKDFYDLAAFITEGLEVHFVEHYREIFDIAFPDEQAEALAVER
The data set is described as follows: Time-dependent inhibition of human Lon peptidase activity. It counts as biochemical.

The next data set concerns S. Typhimurium Lon. Conditions: cited from earlier work.
Data set [4] deals with T1, human Lon. Put plainly: Inhibition of α-casein degradation by hLon. It counts as biochemical. Conditions: 10 µM DBN93, 10 µM casein, 1 µM hLon, 5 mM ATP, SDS-PAGE. The procedure, abridged: as §1
Data set [5] concerns human ClpXP. Put plainly: Steady state peptidase activity assay. It counts as biochemical.
The test system of data set [6] is HeLa mitochondrial lysate immunodepleted of Lon. The data set is described as follows: FRETN 89–98 cleavage in Lon-immunodepleted HeLa mitochondrial lysate. It counts as biochemical, human. Particulars: 10 µM DBN93, 100 µM FRETN 89–98, 1 mM ATP; at least three trials. In short, it runs like this: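 Affinity-purified anti-hLon was incubated overnight at 4 °C with HeLa mitochondria in 25 mM Tris pH 7.5, 100 mM NaCl, 0.1% Tween 20. Protein A agarose was pelleted, and the supernatant was desalted into 50 mM KPi pH 7, 20% glycerol, 0.1% Tween 20, then Bradford-quantified. Emission at 420 nm (ex 320 nm) was read for 1 hr.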

[7] abbreviates: S. Typhimurium Lon, error s.e.m.

For dansyl-YRGIT-Abu-B(OH)2 [DBN93], the “inhibition of α-casein degradation by hClpXP” value in the data set with human ClpXP [1] is “not by hClpXP”. The “inhibition of StAR degradation in mitochondria” value in data set [2] (10 µM DBN93, 1 or 2 hr chase, rat mitochondria, n=3) is “inhibits degradation of StAR”. Moreover, in data set [2] (intact rat mitochondria, 10 µM DBN93, inferred from StAR degradation), the “penetration of mitochondrial membranes” value is listed as “can penetrate the mitochondrial membranes”. Further, the “inhibition of 20S proteasome catalyzed cleavage of FRETN 89–98” value with human 20S proteasome is listed as “inhibited the cleavage; also recorded: inhibits”. For the same substance, the “time dependence of inhibition of hLon peptidase activity” value at human Lon [3] (Figure 3, panel a) is listed as “inhibited by DBN93 in a time-dependent manner”. In addition, the “Ki* of hLon vs Ki* of bacterial Lon” value at human Lon [3] (overall inhibitor potency) is listed as “comparable to the Ki* determined previously for bacterial Lon”. Besides, in the data set on S. Typhimurium Lon (4 µM DBN93 (condition of the hClpXP test)), the “inhibition of Lon” value is recorded as “completely inhibited”. Also, in the data set with S. Typhimurium Lon (setting [7]), the k3 is given as 1.0 ± 0.3 × 10^5 M^−1s^−1, the k4 was 0.022 ± 0.007 s⁻¹, the k5 was 0.0032 ± 0.0003 s⁻¹ and the k6 is 0.00028 ± 0.00002 s⁻¹. The “inhibition of α-casein degradation by hLon” value against human Lon [4] is “inhibited α-casein degradation by hLon”. For the same substance, the “inhibition of hClpXP” value in the data set with human ClpXP [5] (general statement) is “does not inhibit this protease; also recorded: not inhibited”. Moreover, the “effect on cleavage of FRETN 89–98 by hClpXP” value in the data set on human ClpXP [5] (up to 4 µM DBN93 (1 and 4 µM, Figure 5a)) was “not affected”. For the same substance, the “effect on peptide cleavage in Lon-immunodepleted mitochondria” value in data set [6] was “no decrease in peptide cleavage”.

The values above are taken from PMC3158820 (ACS chemical biology, 2011).
